Measurements reported in ChEMBL document CHEMBL1124617, “Approaches to isozyme-specific inhibitors. 16. A novel methyl-C5' covalent adduct of L-ethionine and beta,gamma-imido-ATP as a potent multisubstrate inhibitor of rat methionine adenosyltransferases” (J Med Chem, 1989).

Experiments:
Format in all cases: protein assay
[1] = target: T1, S-adenosylmethionine synthetase (MAT 1 and MAT 2) (Rattus norvegicus, UniProt P13444+P18298); assay: Compound was tested for inhibition constant with kidney form of M-T variants of Rat methionine adenosyltransferase when Methionine was the variable substrate
[2] = target: T1, S-adenosylmethionine synthetase (MAT 1 and MAT 2); assay: Compound was tested for inhibition constant with kidney form of M-2 variants of Rat methionine adenosyltransferase when ATP was the variable substrate
Summary of the method: (§1)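 Rat M-2 (normal tissue) isozyme. With methionine as the variable substrate, MgATP was fixed at 2 mM. With MgATP as the variable substrate, methionine was fixed at 60 µM. The MgATP KM was 0.14 mM. Ki values come from kinetic analysis of inhibition against each substrate.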

[3] = target: T1, S-adenosylmethionine synthetase (MAT 1 and MAT 2); assay: Compound was tested for inhibition constant with kidney form of M-T variants of Rat methionine adenosyltransferase when ATP was the variable substrate
[4] = target: T1, S-adenosylmethionine synthetase (MAT 1 and MAT 2); assay: Compound was tested for inhibition constant with kidney form of M-2 variants of Rat methionine adenosyltransferase when Methionine was the variable substrate; summary of the method: as §1

Row | Ki [1] [nM] | Ki [2] [nM] | Ki [3] [nM] | Ki [4] [nM] | SMILES
1 | 670 | 130 | 210 | 650 | Nc1ncnc2c1ncn2[C@@H]1O[C@H]([C@H](CSCCC(N)C(=O)O)OP(=O)(O)OP(=O)(O)NP(=O)(O)O)[C@@H](O)[C@H]1O (some centres not stated)
2 | 2700 | 270 | 410 | 5400 | Nc1ncnc2c1ncn2[C@@H]1O[C@H]([C@H](CCSCCC(N)C(=O)O)OP(=O)(O)OP(=O)(O)NP(=O)(O)O)[C@@H](O)[C@H]1O (some centres not stated)
3 | 1100 | 110 | 160 | 2100 | Nc1ncnc2c1ncn2[C@@H]1O[C@H]([C@@H](CCSCCC(N)C(=O)O)OP(=O)(O)OP(=O)(O)NP(=O)(O)O)[C@@H](O)[C@H]1O (some centres not stated)
